Data set [1] is described as follows: Toxicity in C57BL/6 mouse assessed as effect on gross appearance at <=25 mg dosed as oral gavage as single bolus and measured after 24 hrs relative to control. Particulars: in vivo. In kind it is organism-based. Put shortly:
(§1)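 Male C57BL/6 mice, 6–7 weeks old, three per group. Single oral gavage bolus of 5, 10, 25, 50 or 100 mg in olive oil vehicle. Observed at 24 h for mortality, gross appearance and behavior, then post-mortem examination of liver and main organs.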

For data set [2], the system named is Mus musculus. The data set is described as follows: Induction of PXR-dependent CYP3A11 protein expression in C57BL/6 mouse intestine at 5 to 25 mg dosed as oral gavage as single bolus and measured after 24 hrs relative to control. In kind it is functional, organism-based. Put shortly:
(§2)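 Male C57BL/6 mice, 6–7 weeks old, three per group. Single oral gavage bolus of 5, 10 or 25 mg in olive oil vehicle; vehicle-only controls. Killed at 24 h. Tissue PXR mRNA measured; PXR, CYP3A11 and MDR1 protein measured by immunoblot.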

In data set [3] the test system is Mus musculus. The data set is described as follows: Induction of PXR protein expression in C57BL/6 mouse liver at 5 to 25 mg dosed as oral gavage as single bolus and measured after 24 hrs relative to control. In kind it is functional, organism-based. The method, boiled down: as §2
Data set [4] concerns the target T1, Nuclear receptor subfamily 1 group I member 2 (Homo sapiens, UniProt O75469).
T1 sequence (O75469 whole entry): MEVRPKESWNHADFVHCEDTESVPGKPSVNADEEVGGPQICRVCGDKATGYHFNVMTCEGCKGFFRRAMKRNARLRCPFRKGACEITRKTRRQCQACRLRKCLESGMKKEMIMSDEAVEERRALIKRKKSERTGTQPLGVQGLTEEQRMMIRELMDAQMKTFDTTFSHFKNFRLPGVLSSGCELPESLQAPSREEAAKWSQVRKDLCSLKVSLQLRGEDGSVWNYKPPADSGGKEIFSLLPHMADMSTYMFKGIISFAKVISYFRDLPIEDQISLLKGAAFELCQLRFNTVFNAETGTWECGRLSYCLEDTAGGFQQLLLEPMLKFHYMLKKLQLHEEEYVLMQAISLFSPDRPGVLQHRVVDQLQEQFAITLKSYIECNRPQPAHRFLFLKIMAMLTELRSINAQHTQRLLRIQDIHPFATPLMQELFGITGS
The data set is described as follows: Agonist activity at PXR in human HepG2 cells assessed as increase in MDR1 mRNA expression at 1 to 50 uM incubated for 24 hrs. Particulars: hepg2, 24 h. In kind it is cell-based. The method, boiled down: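 HepG2 cells exposed to 1–50 μM. MDR1 mRNA measured after RNA extraction and cDNA synthesis.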

The nature of data set [5]: Toxicity in C57BL/6 mouse assessed as induction of organ damage at <=25 mg dosed as oral gavage as single bolus and measured after 24 hrs relative to control. Particulars: in vivo. In kind it is organism-based. The method, boiled down: as §1
Data set [6] deals with T1, Nuclear receptor subfamily 1 group I member 2. The data set is described as follows: Agonist activity at PXR in human HepaRG cells assessed as increase in CYP3A4 protein expression at 1 to 25 uM incubated for 24 hrs by immunoblot analysis. In kind it is cell-based. (In general: Immunoblotting shows a protein as a band on a membrane.)
For data set [7] the target is unchanged. The data set is described as follows: Agonist activity at His-tagged PXR-LBD/SRC-1p (unknown origin) expressed in Escherichia coli BL21(DE3) by coactivator recruitment based Alpha-screen assay. Particulars: read-out: EC50. On the technique in general: Bead proximity is the source of the signal in Alpha formats.
Data set [8] has the same target. The data set is described as follows: Agonist activity at PXR in human HepG2 cells transfected with PXR siRNA assessed as induction of CYP3A4 expression at 10 to 50 uM incubated for 24 hrs. In kind it is cell-based. Particulars: hepg2, 24 h. The method, boiled down: (§3)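 HepG2 cells reverse-transfected with PXR siRNA using lipofectamine RNAiMAX; after 24 h silencing, treated with compound for a further 24 h. PXR and CYP3A4 transcription responses measured.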

Data set [9] shares this target. The data set is described as follows: Agonist activity at PXR in human HepG2 cells transfected with PXR siRNA at 10 to 50 uM incubated for 24 hrs. In kind it is cell-based. Particulars: hepg2, 24 h. The method, boiled down:
as §3

For data set [10], the system named is Mus musculus. The data set is described as follows: Induction of PXR protein expression in C57BL/6 mouse hepatic parenchyma assessed as induction of localization of PXR protein at hepatocytes around centro-lobular veins at 25 mg dosed as oral gavage as single bolus and measured after 24 hrs by IHC analysis relative to control. In kind it is functional, organism-based. The method, boiled down:
(§4)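 Male C57BL/6 mice, 6–7 weeks old, three per group. Single oral gavage bolus (5–25 mg) in olive oil; vehicle controls; killed at 24 h. Liver and gut formalin-fixed, paraffin-embedded; 4 μm sections stained with H&E. PXR IHC with polyclonal antibody at 1:200 on an automated stainer with polymer detection.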

In data set [11] the target is T1, Nuclear receptor subfamily 1 group I member 2. The data set is described as follows: Agonist activity at PXR in human HT29 cells assessed as increase in CYP3A4 protein expression at 1 to 25 uM incubated for 24 hrs by immunoblot analysis. In kind it is cell-based.
The subject of data set [12] is Mus musculus. The data set is described as follows: Induction of PXR protein expression in C57BL/6 mouse intestine assessed as induction of localization of PXR protein at brush border of enterocytes at 10 mg dosed as oral gavage as single bolus and measured after 24 hrs by IHC analysis relative to control. In kind it is functional, organism-based. Put shortly:
as §4

Data set [13] concerns Mus musculus. The data set is described as follows: Induction of PXR protein expression in C57BL/6 mouse hepatic parenchyma assessed as induction of localization of PXR protein at sinusoidal endothelial cells at 5 to 25 mg dosed as oral gavage as single bolus and measured after 24 hrs by IHC analysis relative to control. In kind it is functional, organism-based. The method, boiled down:
as §4

Data set [14] has as its target T1, Nuclear receptor subfamily 1 group I member 2. The data set is described as follows: Agonist activity at PXR in human HepaRG cells assessed as reversion of PXR antagonist sulforaphane-induced suppression of PXR expression at 10 uM incubated for 24 hrs by immunoblot analysis. In kind it is cell-based.
Data set [15] has as its system Mus musculus. The data set is described as follows: Induction of PXR mRNA expression in C57BL/6 mouse intestine at 5 to 25 mg dosed as oral gavage as single bolus and measured after 24 hrs relative to control. In kind it is functional, organism-based. Put shortly:
as §2

For data set [16], the target named is T1, Nuclear receptor subfamily 1 group I member 2. The data set is described as follows: Agonist activity at PXR in human HepG2 cells assessed as increase in CYP3A4 mRNA expression at 1 to 25 uM incubated for 24 hrs. Particulars: hepg2, 24 h.
In the next data set the test system is HepG2. The data set is described as follows: Effect on alpha-tocopherol level in human HepG2 cells at 25 uM. In kind it is functional, cell-based.
Data set [17] can be described thus: Toxicity in C57BL/6 mouse assessed as induction of liver damage at <=25 mg dosed as oral gavage as single bolus and measured after 24 hrs relative to control. In kind it is organism-based. Particulars: in vivo. Put shortly: as §1
The test system of data set [18] is Mus musculus. The data set is described as follows: Induction of PXR protein expression in C57BL/6 mouse intestine assessed as induction of localization of PXR protein at glandular epithelium of crypts at base of mucosa epithelium at 5 to 25 mg dosed as oral gavage as single bolus and measured after 24 hrs by IHC analysis relative to control. In kind it is functional, organism-based. The method, boiled down: as §4

The test system of data set [19] is Mus musculus. The data set is described as follows: Induction of PXR protein expression in C57BL/6 mouse intestine assessed as induction of localization of PXR protein at villous epithelium at 5 to 25 mg dosed as oral gavage as single bolus and measured after 24 hrs by IHC analysis relative to control. In kind it is functional, organism-based. The method, boiled down:
as §4

In data set [20] the target is T1, Nuclear receptor subfamily 1 group I member 2. The data set is described as follows: Agonist activity at PXR in human HepaRG cells assessed as reversion of PXR binding at 10 uM incubated for 24 hrs by immunoblot analysis. In kind it is cell-based.
The subject of data set [21] is Mus musculus. The data set is described as follows: Induction of PXR protein expression in C57BL/6 mouse hepatic parenchyma assessed as induction of localization of PXR protein at hepatocytes around lobular midzonal area at 25 mg dosed as oral gavage as single bolus and measured after 24 hrs by IHC analysis relative to control. In kind it is functional, organism-based. The method, boiled down: as §4

Calls of active or inactive are those of the source. The calls are words filed in the database; no cut-off is given here.

A word on the EC50: it is the concentration needed to bring the measured effect to its halfway point. In the case of `C/C(=C\CC/C(C)=C/CC[C@]1(C)CCc2cc(O)cc(C)c2O1)CC/C=C(\C)C(=O)O`, the Activity result in data set [1] was “Non-Toxic”; in the data set on Mus musculus [3], “Dose-dependent effect”; in [4] it was “Dose-dependent effect”; in data set [5], “Non-Toxic”; in [6] it was “Active”; in [8], “Not Active”. In addition, the Activity result in data set [9] is “Not Active”; in [11], “Active”; in data set [14], “Active”; in the data set on Mus musculus [15] it was “Dose-dependent effect”; in data set [16] it was “Dose-dependent effect”; in [17] it was “Non-Toxic”. In addition, the outcome in [20] was Active. For the same compound, the outcome with Mus musculus [2], with Mus musculus [10], with Mus musculus [12], in the data set on Mus musculus [13], with Mus musculus [18] and in the data set on Mus musculus [19] was Active. Also, the outcome in the data set on Mus musculus [21] was Active. Further, the EC50 in data set [7] was 1.3 µM. Besides, the result in the data set on HepG2 was inactive.

The record behind these values is ChEMBL document CHEMBL4402582, “Garcinoic Acid Is a Natural and Selective Agonist of Pregnane X Receptor” (J Med Chem, 2020).
